# An excerpt weighted towards active compounds, which were near 2.7% of everything screened.
# SIRT5 inh: sirtuin-5 (human) deacylase inhibition; Q9NXA8; inhibition, % at 15 µM; Purified SirT5, succinyl-peptide AMC, trypsin-coupled fluorescence; AID 652115; 330,000 compounds, 1.1% hits; in the data active means inhibition above about 15%
# Target sequence (Q9NXA8 whole entry, looked up): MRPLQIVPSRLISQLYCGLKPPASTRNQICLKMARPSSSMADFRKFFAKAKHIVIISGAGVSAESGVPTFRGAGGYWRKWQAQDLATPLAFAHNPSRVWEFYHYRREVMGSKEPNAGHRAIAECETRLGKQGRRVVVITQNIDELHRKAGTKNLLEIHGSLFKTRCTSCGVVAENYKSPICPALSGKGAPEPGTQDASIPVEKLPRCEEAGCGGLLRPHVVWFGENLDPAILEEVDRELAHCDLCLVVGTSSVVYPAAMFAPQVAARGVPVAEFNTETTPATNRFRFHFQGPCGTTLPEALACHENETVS
# MLL AF4-AF9 inh: blocks AF4 peptide binding to human AF9 | AlphaScreen, biotin-AF4 peptide binding to FLAG-AF9 | inhibition, % at 10 µM | AID 651704 | P42568 | 350,000 compounds, 0.47% hits;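 active means every replicate reaching a set inhibition limit, whatever the replicate mean, cut at about 25% in these data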
# S100A4 inh HTS: blocks human S100A4 binding to myosin IIA peptide. P26447. S100A4/TAMRA-MyoIIA peptide fluorescence polarization. inhibition, % at 10.7 µM. 360,000 compounds, 0.14% hits;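 active means mean inhibition of at least 70% across replicates, with every replicate also reaching that level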
# Target sequence (P26447 whole entry, looked up): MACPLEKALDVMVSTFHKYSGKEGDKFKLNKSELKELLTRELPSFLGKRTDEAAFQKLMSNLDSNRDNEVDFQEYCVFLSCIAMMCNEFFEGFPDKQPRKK
#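 Material: human S100A4 monomer with TAMRA-labelled myosin IIA peptide; buffer or medium: HEPES pH 7.2 with CaCl2, KCl, NaCl, DTT, Triton; compound dosing: one concentration per compound; schedule: 5 min incubation before reading; benchmarks: neutral control DMSO, positive control TFP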
# DENV2 CPE rescue: inhibitors of DENV2 cytopathic effect; DENV2-infected cells, cytopathic effect rescue, plate reader; CPE inhibition, % at 9.99 µM; 350,000 compounds, 1.7% hits; in the data active means CPE inhibition above about 20%, passing the limit was not always enough; tested in BHK-21 cells
# CaV13 FRET inh: Primary screen for inhibitors of IQ motif and Ca2+-dependent inactivation inhibitor domain binding in CACNA1D, Förster resonance energy transfer in living cells, …; inhibition, % at 12.3 µM; HEK cells, CFP/YFP FRET ICDI-IQ, plate reader, 10 min; percent FRET-ratio fall versus neutral wells; 340,000 compounds, 0.098% hits;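 active means mean replicate inhibition of at least 30% and at least 1% of replicates passing that level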
# Numbers stand for hits; . = inactive; ? = inconclusive; / = no result given; + = active, no number.
SMILES,SIRT5 inh,MLL AF4-AF9 inh,S100A4 inh HTS,DENV2 CPE rescue,CaV13 FRET inh
COc1cc2cnc(-c3ccccc3)c(C(=O)c3ccc(F)cc3)c2cc1OC,/,.,.,.,.
N#CC(Cc1ccccc1OC(F)F)c1nc2ccccc2[nH]1 (configuration not stated),.,.,.,25,.
COc1ccc(C(=O)Nc2ccc(CN3C(=O)[C@]4(O[C@H](CC(=O)N5Cc6ccccc6C[C@H]5CO)[C@@H]([Si](C)(C)c5ccc(OC)cc5)[C@@H]4C)c4ccccc43)cc2)cc1,.,.,.,.,/
COC(=O)C[C@@H]1CC[C@@H]2[C@H](COc3ccc(NS(C)(=O)=O)cc3C(=O)N2C)O1,/,/,/,.,/
COCC(=O)N1CC2(CCN(Cc3ccc(Cl)cc3)CC2)c2c([nH]c3cc(OC)ccc23)[C@@H]1CO,.,.,.,.,/
CCOc1ccc(-c2nnc(SCC(=O)N3CCNC3=O)o2)cc1,.,27.9,.,.,.
CC(C)(C)CC(C)(C)c1ccc(OCCOCC[N+](C)(C)Cc2ccccc2)cc1,.,51,.,.,.
COc1ccc(S(=O)(=O)N(C)C[C@@H]2Oc3ncc(C#CCN(C)C)cc3C(=O)N([C@H](C)CO)C[C@@H]2C)cc1,21,.,.,.,/
COc1ccc(S(=O)(=O)Nc2ccc3c(c2)CC(=O)N([C@H](C)CO)C[C@@H](C)[C@@H](CN(C)Cc2ccc(C(F)(F)F)cc2)O3)cc1,22,.,.,23,/
CCCCC1=CC2=C(c3ccco3)C(=O)C(C)(OC(=O)c3ccc(OC)cc3)C(=O)C2=CN1C1CC1 (configuration not stated),/,.,.,53,.
Cc1cccc(-c2ccc([C@H]3[C@H]4CN(C(=O)c5cccnc5)CCCCN4[C@H]3CO)cc2)c1,.,25.5,.,.,/
COc1cccc(NC(=O)N(C)C[C@H]2Oc3ncc(C4=CCCCC4)cc3C(=O)N([C@H](C)CO)C[C@@H]2C)c1,20,.,.,?,/
CC(C)C[C@H]1CN(CCCC[C@H]2CNC(=O)C(=O)N2CC2CCCCC2)C(=O)C(=O)N1Cc1ccccc1,.,27,.,.,.
Cc1cnc(NC(=O)c2cc3ccccc3o2)s1,112,.,.,.,.
CC1CCCN(C(=O)c2ccc(S(=O)(=O)Nc3ccccc3Cl)cc2)C1 (configuration not stated),.,.,.,83.3,.
CCN(CC(=O)NCc1cccs1)C(=O)/C=C/c1cc(OC)ccc1OC,.,.,.,.,.
C[C@H]1CN([C@@H](C)CO)C(=O)c2cccc(NC(=O)c3cnccn3)c2O[C@@H]1CN(C)C(=O)Nc1cccc2ccccc12,.,.,.,.,/
CN1CCN(CCCNC(=O)c2ccc(/C=C3\Sc4ccccc4N(Cc4ccccc4F)C3=O)cc2)CC1,.,36,.,.,.
CC(=O)N1CCCCN2[C@H](C1)[C@H](c1ccc(-c3cccc(C)c3)cc1)[C@@H]2CO,.,.,.,.,/
O=C(NC1CCCC1)N1CCCCN2[C@H](CO)[C@H](c3ccc(-c4cccnc4)cc3)[C@H]2C1,.,.,.,.,/
COc1cccc(NC(=O)N(C)C[C@H]2Oc3cc(-c4ccccc4F)ccc3S(=O)(=O)N([C@@H](C)CO)C[C@H]2C)c1,19.3,.,.,.,/
CC(=O)c1cn(CC(=O)Nc2cccc(C)c2C)c2ccccc12,22,.,.,.,.
O=C(O)CSCC(=O)N(Cc1ccccc1)c1nc(-c2ccccc2)c(-c2ccccc2)s1,17,.,.,?,.
COc1ccc(-c2ccc3c(c2)[C@@H]2[C@@H](CCN2C(=O)C2CCCC2)[C@H](CO)N3C)cc1,.,35,.,.,/
Nc1ccc(-c2nc3ccc(N)cc3[nH]2)cc1,.,.,.,.,.
SMILES,SIRT5 inh,MLL AF4-AF9 inh,S100A4 inh HTS,DENV2 CPE rescue,CaV13 FRET inh
Cc1c(Cl)c(=O)n2c(=O)c(Cl)c(C)n12,.,.,.,.,+
COC(=O)Cc1c[nH]c2cccc(OCC(O)CN(Cc3ccc([N+](=O)[O-])cc3)C(C)(C)C)c12 (configuration not stated),.,/,.,/,.
CC1CC(C)CN(C(=O)COC(=O)c2nccnc2N)C1 (configuration not stated),.,.,.,45,.
CCCC#Cc1ccc2c(c1)O[C@@H](CN(C)C(=O)Nc1ccc(OC)cc1)[C@H](C)CN([C@@H](C)CO)S2(=O)=O,.,.,.,.,/
CCNC(=O)[C@H]1[C@H](CO)[C@H]2Cn3c(ccc(-c4ccccc4)c3=O)[C@H]2N1CC,.,.,.,?,/
Cc1c(C(=O)N2CCOCC2)oc2ccccc12,15.8,.,.,.,.
Cc1ccc(S(=O)(=O)N(C)C[C@@H]2OCCCC[C@H](C)Oc3ccc(NS(=O)(=O)c4c(C)noc4C)cc3C(=O)N([C@@H](C)CO)C[C@H]2C)cc1,.,.,.,.,/
COCCN(C(=O)COC(=O)CC(C)c1ccccc1)c1c(N)n(Cc2ccccc2)c(=O)[nH]c1=O (configuration not stated),.,.,.,31,.
C[C@H](CO)N1C[C@H](C)[C@H](CN(C)Cc2ccc(C(F)(F)F)cc2)Oc2ccc(NS(=O)(=O)c3ccc(F)cc3)cc2CC1=O,.,.,.,.,/
C[C@H](CO)N1C[C@H](C)[C@H](CN(C)C(=O)CN(C)C)Oc2cc(C#C[C@@H](C)O)ccc2S1(=O)=O,.,.,.,.,/
O=C(CC1CC1)N1CC2(C1)[C@H](c1ccccc1)[C@H](CO)N2C(=O)c1cnccn1,.,.,.,.,/
O=C(CCN1CCCCC1)N[C@H]1CC[C@H](CCn2cc(-c3ccccc3)nn2)O[C@@H]1CO,.,.,124.2,.,/
Cc1ccc(S(=O)(=O)N(C)C[C@@H]2OCCCC[C@H](C)Oc3ccc(NS(=O)(=O)c4c(C)noc4C)cc3C(=O)N([C@@H](C)CO)C[C@@H]2C)cc1,.,.,.,81,/
C[C@@H]1CN([C@@H](C)CO)C(=O)c2cc(NC(=O)Nc3ccc(F)cc3)ccc2O[C@H]1CN(C)Cc1ccc(Cl)c(Cl)c1,.,.,.,.,/
